Consider 2 compounds from BindingDB's records for doi:10.1021/jm0300835 (Duke University, 2003).

For test [1], the target named is T1, M-phase inducer phosphatase 2 (Homo sapiens, UniProt P30305).
T1 sequence (P30305 whole entry): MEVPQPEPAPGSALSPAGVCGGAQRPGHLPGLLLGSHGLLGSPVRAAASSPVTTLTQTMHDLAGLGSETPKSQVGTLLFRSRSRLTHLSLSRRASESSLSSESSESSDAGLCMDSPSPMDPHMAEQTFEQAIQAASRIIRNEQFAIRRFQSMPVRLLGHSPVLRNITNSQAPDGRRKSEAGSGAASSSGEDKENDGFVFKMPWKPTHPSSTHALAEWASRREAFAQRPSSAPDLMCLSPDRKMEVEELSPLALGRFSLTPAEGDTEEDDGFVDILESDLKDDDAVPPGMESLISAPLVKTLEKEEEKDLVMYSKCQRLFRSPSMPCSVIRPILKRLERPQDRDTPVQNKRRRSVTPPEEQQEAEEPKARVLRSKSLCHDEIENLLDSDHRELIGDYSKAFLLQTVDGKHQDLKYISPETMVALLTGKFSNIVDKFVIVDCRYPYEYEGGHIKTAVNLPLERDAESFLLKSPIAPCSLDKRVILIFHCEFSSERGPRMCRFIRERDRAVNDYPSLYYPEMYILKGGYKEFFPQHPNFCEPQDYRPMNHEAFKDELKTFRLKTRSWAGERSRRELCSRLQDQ
In words: Inhibitory concentration of compound against mutant WT of Cdc25B phosphatase was determined. In outline: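 Cdc25B catalytic domain constructs (wild-type, site-directed point mutants, truncated); activity with 3-O-methylfluorescein phosphate at 50 μM (~5 × Km), product read at 477 nm by UV-vis under initial velocity (2–5% turnover); eight inhibitor concentrations, IC50 fitted; values are mean of two determinations.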

The target of test [2] is T1, M-phase inducer phosphatase 2. In words: Inhibitory concentration of compound against Cdc25B phosphatase was determined using CDK2-p-TpY/Cyclin A as a substrate. In outline: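 Cdc25B IC50 with Cdk2-pTpY/CycA protein substrate at 300 nM; eight inhibitor concentrations; time-dependent assays; 1 mg/mL BSA carrier added only after TCA quench, not during reaction.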
The target is the same in test [3]. In words: Eight point inhibitory concentration against Cell division cycle 25B was determined. Summed up:
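Cdc25B activity read by UV-vis at 477 nm as product formed from 3-O-methylfluorescein phosphate (mFP) at 50 μM (~5 × Km), time-dependent, initial-velocity conditions (2–5% turnover); eight inhibitor concentrations, IC50 fitted to eq 1. Each reaction compared with a simultaneous no-inhibitor control; selected compounds run in duplicate.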

For test [4] the target is unchanged. In words: Inhibitory concentration of compound against mutant E478Q of Cell division cycle 25B was determined. In outline:
(§1)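 Cdc25B catalytic-domain point mutants, a truncated form and wild type were assayed with 3-O-methylfluorescein phosphate as substrate, monitored at 477 nm under initial velocity conditions. Values are the mean of two separate determinations.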

Test [5] has the same target. In words: Inhibitory concentration of compound against mutant E474Q of Cell division cycle 25B was determined. Summed up:
as §1

Test [6] shares this target. Briefly: Inhibitory concentration of compound against mutant M531A of Cell division cycle 25B was determined. Summed up: as §1
The target of test [7] is T2, M-phase inducer phosphatase 3 (Homo sapiens, UniProt P30307).
T2 sequence (P30307 whole entry): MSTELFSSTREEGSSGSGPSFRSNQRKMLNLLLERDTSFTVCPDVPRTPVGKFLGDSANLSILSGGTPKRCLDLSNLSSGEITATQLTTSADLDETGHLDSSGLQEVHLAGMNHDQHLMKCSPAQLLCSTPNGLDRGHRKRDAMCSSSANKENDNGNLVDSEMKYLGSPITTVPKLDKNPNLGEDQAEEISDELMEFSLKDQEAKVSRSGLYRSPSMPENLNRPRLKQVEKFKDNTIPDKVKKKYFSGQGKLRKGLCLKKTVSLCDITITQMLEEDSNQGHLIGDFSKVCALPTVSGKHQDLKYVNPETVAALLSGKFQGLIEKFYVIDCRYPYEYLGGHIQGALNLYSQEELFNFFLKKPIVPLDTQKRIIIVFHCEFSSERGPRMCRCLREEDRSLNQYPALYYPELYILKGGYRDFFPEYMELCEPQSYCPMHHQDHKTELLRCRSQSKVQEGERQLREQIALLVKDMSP
Briefly: Eight point inhibitory concentration against […] was determined. Summed up:
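Phosphatase activity measured with 3-O-methylfluorescein phosphate at 50 μM (~5 × Km), product formation followed at 477 nm by UV-vis under initial velocity conditions (2–5% turnover) in time-dependent assays. Eight inhibitor concentrations were used, and IC50 was obtained by fitting to a dose–response equation.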

Test [8] deals with T1, M-phase inducer phosphatase 2. Briefly: Inhibitory concentration of compound against mutant F475A of Cell division cycle 25B was determined. In outline:
as §1

For the compound `O=C1CC(=O)C(=O)C(c2c[nH]c3ccccc23)C1=O` [2,5-Dihydroxy-3-(1H-indol-3-yl)-[1,4]benzoquinone], the results for the 50% inhibitory concentration (IC50) in test [1], in test [2] and in test [3] were 18 µM, above 50 µM and 18 µM, respectively.

Turning to `CC(C)=CCc1cccc2c(C3C(=O)C(=O)CC(=O)C3=O)c[nH]c12` [2,5-Dihydroxy-3-[7-(3-methyl-but-2-enyl)-1H-indol-3-yl]-[1,4]benzoquinone], the half-maximal inhibitory concentration (IC50) (in general, the point on the concentration scale where inhibition reaches its midpoint) is 6.5 µM in test [4]; above 50 µM in test [5]; 6.5 µM in test [6]; 15 µM in test [7]; above 50 µM in test [8].
